SMILES strings stand for the structures.

As usually defined, the IC50 is the point on the concentration scale where inhibition reaches its midpoint. As usually defined, the inhibition is the relative decrease from the control value, in per cent. The low end stands for a response near the control, the high end for a response far below the control. Broadly, the MIC is the least concentration at which growth counts as inhibited. One may read the Ki as the dissociation constant of the complex between target and ligand, obtained from inhibition or displacement.

The nature of data set [1]: Inhibition of NDM-1 (unknown origin). On the set-up: species or system Bacteria.
Data set [2] is described as follows: Inhibition of NDM-1 (unknown origin) expressed in Escherichia coli BW25113deltabamBdeltatolC mutant using nitrocefin as substrate by colorimetric analysis. Details: species or system Bacteria.
A short description of data set [3]: Inhibition of Escherichia coli NTBC121 NDM-1 by UV absorbance analysis.
The subject of data set [4] is Bacteria. The data set is described as follows: Inhibition of NDM-7 (unknown origin) expressed in Escherichia coli BL21(DE3) at 10 uM. An outline of the steps:
(§1)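 Enzymes cloned into pET41b from clinical enterobacterial DNA and expressed in E. coli BL21(DE3) overnight at 22 °C with 0.2 mM IPTG. His-tag affinity then Superdex 75 gel filtration (100 mM phosphate pH 7, 150 mM NaCl); dialysed into 10 mM Tris-HCl pH 7.6, with 50 µM ZnSO4 added for NDM and VIM variants.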

In data set [5] the target is Class A carbapenemase KPC-2 (Escherichia coli) (UniProt A8DS27). The data set is described as follows: Inhibition of KPC-2 (unknown origin) expressed in Escherichia coli BL21 (DE3) at 10 uM incubated for 3 mins by spectrophotometric analysis relative to control. An outline of the steps:
(§2)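 Preincubated 3 min with inhibitor in 100 mM phosphate pH 7. Imipenem 100 µM; hydrolysis followed at 297 nm for 600 s at 25 °C. IC50 from seven concentrations in triplicate; Ki by Cheng–Prusoff. Percent inhibition read at 10 µM.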

The test system of data set [6] is Bacteria. The data set can be described thus: Inhibition of CMY-2 (unknown origin) expressed in Escherichia coli BL21(DE3) at 10 uM. In a few lines:
as §1

Data set [7] has as its system Bacteria. The data set is described as follows: Inhibition of NDM-1 (unknown origin) expressed in Escherichia coli BL21 (DE3) at 10 uM incubated for 3 mins by spectrophotometric analysis relative to control. An outline of the steps: (§3)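 NDM-1 (1 nM, His-tagged, expressed in E. coli BL21(DE3) with 1 mM IPTG for 3 h at 37 °C, purified, kept with 50 µM ZnSO4). Run in 100 mM phosphate pH 7 with 50 µM ZnSO4, 3 min enzyme–inhibitor preincubation, then 100 µM imipenem. Initial rates at 297 nm over 600 s, 25 °C. Triplicate seven-point IC50 converted to Ki (Cheng–Prusoff); percent inhibition at 10 µM.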

Data set [8] concerns Bacteria. The data set is described as follows: Inhibition of OXA-48 (unknown origin) expressed in Escherichia coli BL21 (DE3) at 10 uM incubated for 3 mins by spectrophotometric analysis relative to control. An outline of the steps:
(§4)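 OXA-48 at 5.8 nM (His-tagged, expressed in BL21(DE3), purified in K2SO4 buffers) in 100 mM phosphate pH 7 plus 50 mM NaHCO3. Inhibitor preincubated 3 min; substrate 100 µM imipenem; initial velocities at 297 nm, 600 s, 25 °C. Seven inhibitor concentrations in triplicate give IC50, converted to Ki by Cheng–Prusoff; percent inhibition at 10 µM.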

The test system of data set [9] is Bacteria. The data set can be described thus: Inhibition of VIM-52 (unknown origin) expressed in Escherichia coli BL21(DE3) at 10 uM. In a few lines: as §1
The test system of data set [10] is Escherichia coli. The data set can be described thus: Potentiation of imipenem-induced antibacterial activity against Escherichia coli clinical isolate GUE expressing NDM-1 assessed as imipenem MIC at 50 uM incubated for 18 to 24 hrs by broth microdilution method (reference value: 16 ug/ml). In kind it is functional. The note with it: time 18-24 hrs. (In general: Dilution methods test growth across graded concentrations, often in twofold steps.)

A short description of data set [11]: Metabolic stability in mouse liver microsomes at 5 uM after 45 min absence of NADPH by UPLC-MS/MS analysis. The note with it: read-out: Stabilty. In kind it is ADME, Microsome. An outline of the steps:
(§5)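 Test compound at 5 µM with 0.5 mg/mL pooled male mouse liver microsomes in 0.1 M phosphate pH 7.4 at 37 °C. Reaction started with 1 mM NADPH and sampled at 0–45 min in duplicate; a no-NADPH control was run. Quenched with cold acetonitrile; parent measured by UPLC-MS/MS (MRM). t1/2 from log-linear decay; CLint per mg microsomal protein.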
A general note: Microsomes from liver hold many membrane-bound enzymes, among them those of drug oxidation.

In another data set the test system is HCT-116. The data set is described as follows: Cytotoxicity against human HCT-116 cells assessed as reduction in cell viability measured after 72 hrs by MTS assay. In kind it is cell-based. The note with it: HCT-116, 72 h. An outline of the steps: (§6)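 Cells grown at 37 °C in 5% CO2: MRC-5 in DMEM and HCT116 in RPMI 1640, each with 10% FCS and 1% glutamine. Seeded at 2.5 × 10³ cells/well, dosed after 24 h, exposed 72 h, then read at 490 nm after 2 h with reagent. IC50 = concentration halving absorbance versus untreated; triplicate.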

Data set [12] relates to Escherichia coli. The data set can be described thus: Potentiation of imipenem-induced antibacterial activity against Escherichia coli clinical isolate GUE expressing NDM-1 assessed as imipenem MIC at 20 uM incubated for 18 to 24 hrs by broth microdilution method (reference value: 16 ug/ml). Format: functional. The note with it: time 18-24 hrs.
Data set [13] has as its system Bacteria. The data set is described as follows: Inhibition of NDM-4 (unknown origin) expressed in Escherichia coli BL21(DE3) at 10 uM. An outline of the steps:
as §1

Data set [14] deals with Class A carbapenemase KPC-2 (Escherichia coli, UniProt A8DS27). The data set can be described thus: Inhibition of KPC-2 (unknown origin) expressed in Escherichia coli BL21 (DE3) incubated for 3 mins by spectrophotometric analysis. The note with it: read-out: Ki. An outline of the steps: as §2
Data set [15] in a line: Inhibition of OXA-48 (unknown origin) expressed in Escherichia coli BL21 (DE3) incubated for 3 mins by spectrophotometric analysis. Details: species or system Bacteria. The note with it: read-out: Ki. In a few lines: as §4
For data set [16], the system named is Bacteria. The data set is described as follows: Inhibition of VIM-1 (unknown origin) expressed in Escherichia coli BL21(DE3) at 10 uM. An outline of the steps: as §1
The test system of data set [17] is Escherichia coli. The data set is described as follows: Potentiation of imipenem-induced antibacterial activity against Escherichia coli clinical isolate GUE expressing NDM-1 assessed as imipenem MIC at 100 uM incubated for 18 to 24 hrs by broth microdilution method (reference value: 16 ug/ml). Format: functional. The note with it: time 18-24 hrs.
The nature of data set [18]: Inhibition of NDM-1 (unknown origin) expressed in Escherichia coli BL21 (DE3) incubated for 3 mins by spectrophotometric analysis. On the set-up: species or system Bacteria. The note with it: read-out: Ki. In a few lines: as §3
Data set [19] concerns Bacteria. The data set can be described thus: Inhibition of CTX-M-15 (unknown origin) expressed in Escherichia coli BL21(DE3) at 10 uM. An outline of the steps:
as §1

For another data set, the system named is MRC5. The data set can be described thus: Cytotoxicity against human MRC-5 cells assessed as reduction in cell viability measured after 72 hrs by MTS assay. Format: cell-based. The note with it: MRC5, 72 h. In a few lines: as §6
The nature of data set [20]: Metabolic stability in mouse liver microsomes at 5 uM assessed as intrinsic clearance measured per mg protein by UPLC-MS/MS analysis. In kind it is ADME, Microsome. The note with it: read-out: CLH. An outline of the steps:
as §5

Data set [21] has as its system Bacteria. The data set can be described thus: Inhibition of NDM-9 (unknown origin) expressed in Escherichia coli BL21(DE3) at 10 uM. In a few lines:
as §1

Data set [22] concerns Escherichia coli. The data set is described as follows: Potentiation of imipenem-induced antibacterial activity against Escherichia coli clinical isolate GUE expressing NDM-1 assessed as fold change in imipenem MIC at 50 uM incubated for 18 to 24 hrs by broth microdilution method. Format: functional. The note with it: time 18-24 hrs.
The test system of data set [23] is Escherichia coli. The data set can be described thus: Potentiation of imipenem-induced antibacterial activity against Escherichia coli clinical isolate GUE expressing NDM-1 assessed as fold change in imipenem MIC at 200 uM incubated for 18 to 24 hrs by broth microdilution method. Format: functional. The note with it: time 18-24 hrs.

Regarding `CN1CCN(NC(=O)CN2C(=O)/C(=C/c3c(Cl)ccc(Cl)c3Cl)SC2=S)CC1`, half-maximal inhibition in [1] (IC50) was put at 9440 nM.

As to `N[C@H](CN[C@H](CN[C@@H](CC(=O)O)C(=O)O)C(=O)O)C(=O)O`, the IC50 in [2] turned out to be 4000 nM.

In [3], `O=C(O)c1ncsc1NS(=O)(=O)c1cccnc1` displayed an IC50 of 2670 nM.

As to `Oc1ccc(N2/C(=N/c3ccc(I)cc3)CC2c2ccc(Cl)cc2Cl)cc1` (racemic), the inhibition in the data set on Bacteria [4] is 100%; in data set [5], over 50%; in the data set with Bacteria [6], 86%; in the data set on Bacteria [7] it was over 50%; with Bacteria [8] it was over 50%; in the data set with Bacteria [9], 0%. The inhibition with Bacteria [13] amounted to 100%; with Bacteria [16] it was 100%; in the data set on Bacteria [19], 83%; in the data set on Bacteria [21], 100%. Also, the MIC with Escherichia coli [10] came to 4 µg/mL; in the data set with Escherichia coli [12], 8 µg/mL; in the data set with Escherichia coli [17] it was 4 µg/mL. For the same molecule, the remaining at 0.75 h, 5 µM in data set [11] came to 96%. Also, the IC50 in the data set on HCT-116 came out at 32300 nM; in the data set with MRC5, 19900 nM. Further, the results for the Ki in data set [14], in data set [15] and in [18] were 280 nM, 70 nM and 70 nM, respectively. In addition, the microsomal CLint at 5 µM in data set [20] was 13.9 µL/min/mg.

Turning to `CCOc1ccc(N2/C(=N/c3ccc(OC)cc3)CC2c2ccc3ccccc3c2)cc1` (racemic), the inhibition (in data set [5]; in the data set on Bacteria [7]; in the data set with Bacteria [8]) was over 50% in each case. Also, the Ki in data set [14] turned out to be 1810 nM; in data set [15], 840 nM; in data set [18], 270 nM.

On to `CCOc1ccc(N2/C(=N/c3ccc(I)cc3)CC2c2ccc3ccccc3c2)cc1` (racemic), for which the inhibition (in [5]; in the data set with Bacteria [7]; in the data set with Bacteria [8]) was over 50% throughout. Moreover, the Ki in data set [14] turned out to be 1840 nM; in [15], 700 nM; in [18], 250 nM.

As for `Clc1ccc(C2C/C(=N\c3ccc(I)cc3)N2c2ccc(OCc3ccccc3)cc2)c(Cl)c1` (racemic), the “fold change (FC)” value in the data set on Escherichia coli [22] turned out to be 4. Also, the values for the inhibition (in [5]; in the data set with Bacteria [7]; in the data set with Bacteria [8]) were over 50%, over 50% and 41%, respectively. In addition, the figures for the MIC with Escherichia coli [10], in the data set with Escherichia coli [12] and in the data set with Escherichia coli [17] were 4 µg/mL, 16 µg/mL and 2 µg/mL, respectively. Moreover, the remaining at 0.75 h, 5 µM in data set [11] was 100%. Further, the IC50 in the data set on HCT-116 and in the data set on MRC5 was over 100000 nM in each case. Also, the Ki stood at 3690 nM in data set [14] and 360 nM in data set [18]. In addition, in [20], the microsomal CLint at 5 µM came out at 7.6 µL/min/mg.

As to `COc1ccc(N2/C(=N/c3ccc(I)cc3)CC2c2ccc(Cl)cc2Cl)cc1` (racemic), the “fold change (FC)” value in the data set on Escherichia coli [23] is reported as 2. The inhibition (in data set [5]; with Bacteria [7]; in the data set with Bacteria [8]) was over 50% in each case. The MIC with Escherichia coli [10], with Escherichia coli [12] and with Escherichia coli [17] was 16 µg/mL in each case. For the same molecule, in [11], the remaining at 0.75 h, 5 µM turned out to be 83%. For the same molecule, the IC50 in the data set with HCT-116 and with MRC5 was over 100000 nM each time. Further, the Ki in [14] stood at 1890 nM; in data set [15] it was 910 nM; in data set [18] it was 220 nM. Moreover, in data set [20], the microsomal CLint at 5 µM came to 2 µL/min/mg.

As for `COc1ccc(N2/C(=N/c3ccc(I)cc3)CC2c2ccc3ccccc3c2)cc1` (racemic), the inhibition (in data set [5]; in the data set with Bacteria [7]; in the data set on Bacteria [8]) was over 50% throughout. Besides, the results for the Ki in data set [14], in data set [15] and in data set [18] were 1580 nM, 850 nM and 230 nM, respectively.

Regarding `COc1ccc(N2/C(=N/c3ccc(I)cc3)CC2c2ccc(I)cc2)cc1` (racemic), the inhibition (in data set [5]; in the data set with Bacteria [7]; in the data set on Bacteria [8]) was over 50% in each case. Also, the Ki came to 5660 nM in data set [14], 510 nM in data set [15] and 370 nM in [18].

As to `COc1ccc(N2/C(=N/c3ccc(I)cc3)CC2c2ccc(F)cc2)cc1` (racemic), the inhibition (in data set [5]; with Bacteria [7]; in the data set with Bacteria [8]) was over 50% in each case. Further, the Ki in [14] was 6490 nM; in data set [15] it was 450 nM; in [18], 500 nM.

For the molecule `COc1ccc(N2/C(=N/c3ccc(Br)cc3)CC2c2ccc3ccccc3c2)cc1` (racemic), the inhibition (in data set [5]; with Bacteria [7]; in the data set with Bacteria [8]) was over 50% each time. Moreover, the figures for the Ki in data set [14], in [15] and in data set [18] were 5230 nM, 390 nM and 520 nM, respectively.
